# Activity calls are given as the source filed them. The calls are words filed in the database; no cut-off is given here.
# Experiments:
# Klebsiella pneumoniae = assay: Antibacterial activity against Klebsiella pneumoniae UC57 after 24 hrs by broth micro dilution method; type: functional; details: UC57, 24 h
# Bacillus cereus [1] = assay: Antibacterial activity against Bacillus cereus ATCC 7064 after 24 hrs by broth micro dilution method; type: functional; details: ATCC 7064, 24 h
# Micrococcus luteus [2] = assay: Antibacterial activity against Micrococcus luteus La 2971 after 24 hrs by broth micro dilution method; type: functional; details: La 2971, 24 h
# [3] = test system: Mycolicibacterium smegmatis; assay: Antibacterial activity against Mycobacterium smegmatis CCM 2067 after 24 hrs by broth micro dilution method; type: functional; details: CCM 2067, 24 h
# Pseudomonas aeruginosa [4] = assay: Antibacterial activity against Pseudomonas aeruginosa ATCC 27853 after 24 hrs by broth micro dilution method; type: functional; details: ATCC 27853, 24 h
# Kluyveromyces marxianus [5] = assay: Antifungal activity against Kluyveromyces fragilis NRRL 2415 after 24 hrs by broth micro dilution method; type: functional; details: NRRL 2415, 24 h
# How it was run: (§1)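 Broth microdilution was run in cation-adjusted Mueller Hinton Broth. Compounds were dissolved in DMSO at 2 mg mL^-1 and serially diluted two-fold. Yeast precultures were grown in Malt Extract Broth for 48 h. The final inoculum was about 10⁶ cfu mL^-1, and plates were incubated at 37 °C for 24 h. The MIC was read from this series.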
# Candida albicans [6] = assay: Antifungal activity against Candida albicans ATCC 10231 after 24 hrs by broth micro dilution method; type: functional; details: ATCC 10231, 24 h; how it was run: as §1
# [7] = Cytotoxicity against human 23132/87 cells assessed as cell viability at 0.1 uM after 24 hrs by MTT assay; type: functional; details: 23132-87, 24 h, read-out: Activity
# How it was run: (§2)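 Cells were seeded at 3.10³–5.10³ per well in RPMI 1640 with 10% FBS, 4 mM L-glutamine and penicillin/streptomycin, then held 24 h at 37 °C under 5% CO₂. Ligands (DMSO, final 0.5% v/v) were added at 0.1–100 for 24 or 48 h. MTT was added for 4 h and dissolved in 50% DMF/5% SDS. A570 was read, and cytotoxicity was calculated as 100×(OD treated/OD untreated).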
# [8] = Cytotoxicity against human 23132/87 cells assessed as cell viability at 1 uM after 24 hrs by MTT assay; type: functional; details: 23132-87, 24 h, read-out: Activity; how it was run: as §2
# [9] = Cytotoxicity against human 23132/87 cells assessed as cell viability at 10 uM after 24 hrs by MTT assay; type: functional; details: 23132-87, 24 h, read-out: Activity; how it was run: as §2
# [10] = Cytotoxicity against human 23132/87 cells assessed as cell viability at 0.1 uM after 48 hrs by MTT assay; type: functional; details: 23132-87, 48 h, read-out: Activity; how it was run: as §2
# [11] = Cytotoxicity against human 23132/87 cells assessed as cell viability at 1 uM after 48 hrs by MTT assay; type: functional; details: 23132-87, 48 h, read-out: Activity; how it was run: as §2
# [12] = Cytotoxicity against human 23132/87 cells assessed as cell viability at 10 uM after 48 hrs by MTT assay; type: functional; details: 23132-87, 48 h, read-out: Activity; how it was run: as §2
# A549 [13] = assay: Cytotoxicity against human A549 cells assessed as cell viability at 0.1 uM after 24 hrs by MTT assay; type: functional; details: A549, 24 h, read-out: Activity; how it was run: as §2
# A549 [14] = assay: Cytotoxicity against human A549 cells assessed as cell viability at 1 uM after 24 hrs by MTT assay; type: functional; details: A549, 24 h, read-out: Activity; how it was run: as §2
# A549 [15] = assay: Cytotoxicity against human A549 cells assessed as cell viability at 10 uM after 24 hrs by MTT assay; type: functional; details: A549, 24 h, read-out: Activity; how it was run: as §2
# A549 [16] = assay: Cytotoxicity against human A549 cells assessed as cell viability at 100 uM after 24 hrs by MTT assay; type: functional; details: A549, 24 h, read-out: Activity; how it was run: as §2
# A549 [17] = assay: Cytotoxicity against human A549 cells assessed as cell viability at 0.1 uM after 48 hrs by MTT assay; type: functional; details: A549, 48 h, read-out: Activity; how it was run: as §2
# A549 [18] = assay: Cytotoxicity against human A549 cells assessed as cell viability at 1 uM after 48 hrs by MTT assay; type: functional; details: A549, 48 h, read-out: Activity; how it was run: as §2
# A549 [19] = assay: Cytotoxicity against human A549 cells assessed as cell viability at 10 uM after 48 hrs by MTT assay; type: functional; details: A549, 48 h, read-out: Activity; how it was run: as §2
# A549 [20] = assay: Cytotoxicity against human A549 cells assessed as cell viability at 100 uM after 48 hrs by MTT assay; type: functional; details: A549, 48 h, read-out: Activity; how it was run: as §2
# 23132-87 = assay: Induction of apoptosis in human 23132/87 cells assessed as DNA fragmentation at 100 uM after 24 hrs by DNA fragmentation assay; type: functional, cell-based
# How it was run: (§3)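 10 × 10⁴ cells were seeded in 6-well plates and treated with ligand for 24 h. Cells were then collected and washed in PBS, and DNA was extracted with a kit. Extracts were run on 1.5% agarose alongside a 100 bp marker, an untreated control and DMSO-treated controls, and ladders were visualized under UV.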
# A549 [21] = assay: Induction of apoptosis in human A549 cells assessed as DNA fragmentation at 100 uM after 24 hrs by DNA fragmentation assay; type: functional, cell-based; how it was run: as §3
# A549 [22] = assay: Induction of apoptosis in human A549 cells assessed as change in nuclear appearance at 100 uM after 24 hrs by hoechst nuclear staining; type: functional, cell-based
# How it was run: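 Cells grown in 6-well plates were treated for 24 h, washed three times in PBS and fixed in ice-cold methanol for 10 min. They were stained with Hoechst 33258 for 5 min, destained in double-distilled water for 5 min and examined by fluorescence microscopy. Untreated and DMSO-treated cells served as controls.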
# Staphylococcus aureus = assay: Antibacterial activity against Staphylococcus aureus ATCC 6538 after 24 hrs by agar disk diffusion assay; type: functional
# How it was run: (§4)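 Disk diffusion with sterile 6 mm discs loaded with DMSO solutions of the test agents and placed on inoculated agar. Bacteria were pre-grown in Nutrient Broth at 30 °C for 24 h, and plates were incubated at 35 °C for 24 h. Each plate carried a reference antibiotic disc matched to the organism, and a DMSO-only solvent control was run.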
# Bacillus cereus [23] = assay: Antibacterial activity against Bacillus cereus ATCC 7064 after 24 hrs by agar disk diffusion assay; type: functional; how it was run: as §4
# Micrococcus luteus [24] = assay: Antibacterial activity against Micrococcus luteus La 2971 after 24 hrs by agar disk diffusion assay; type: functional; how it was run: as §4
# Proteus vulgaris = assay: Antibacterial activity against Proteus vulgaris ATCC 8427 after 24 hrs by agar disk diffusion assay; type: functional; how it was run: as §4
# [25] = test system: Mycolicibacterium smegmatis; assay: Antibacterial activity against Mycobacterium smegmatis CCM 2067 after 24 hrs by agar disk diffusion assay; type: functional; how it was run: as §4
# Listeria monocytogenes = assay: Antibacterial activity against Listeria monocytogenes ATCC 15313 after 24 hrs by agar disk diffusion assay; type: functional; how it was run: as §4
# Pseudomonas aeruginosa [26] = assay: Antibacterial activity against Pseudomonas aeruginosa ATCC 27853 after 24 hrs by agar disk diffusion assay; type: functional; how it was run: as §4
# Kluyveromyces marxianus [27] = assay: Antifungal activity against Kluyveromyces fragilis NRRL 2415 after 72 hrs by agar disk diffusion assay; type: functional
# How it was run: (§5)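 Sterile 6 mm paper discs were loaded with ligand solution freshly prepared in DMSO and placed on inoculated agar. The inoculum came from broth cultures: bacteria in Nutrient Broth at 30 °C for 24 h, yeasts in Malt Extract Broth for 48 h. Plates were incubated at 35 °C for 24 h (bacteria) or 25 °C for 72 h (yeasts). A DMSO solvent control and a reference antibiotic disc were included on each plate.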
# Rhodotorula mucilaginosa = assay: Antifungal activity against Rhodotorula rubra DSM 70403 after 72 hrs by agar disk diffusion assay; type: functional; how it was run: as §5
# Candida albicans [28] = assay: Antifungal activity against Candida albicans ATCC 10231 after 72 hrs by agar disk diffusion assay; type: functional; how it was run: as §5
# [29] = test system: Hanseniaspora guilliermondii; assay: Antifungal activity against Hanseniaspora guilliermondii DSM 3432 after 72 hrs by agar disk diffusion assay; type: functional; how it was run: as §5
# Debaryomyces hansenii = assay: Antifungal activity against Debaryomyces hansenii DSM 70238 after 72 hrs by agar disk diffusion assay; type: functional; how it was run: as §5
compound,measurement,setting,value
O=C1CSSCC(=O)Nc2nc(nc(-c3ccccc3)n2)NC(=O)CSSCC(=O)Nc2nc(nc(-c3ccccc3)n2)N1,MIC,Klebsiella pneumoniae,6.25 mg/L
same,MIC,Bacillus cereus [1],3.12 mg/L
same,MIC,Micrococcus luteus [2],3.12 mg/L
same,MIC,[3],25 mg/L
same,MIC,Pseudomonas aeruginosa [4],25 mg/L
same,MIC,Kluyveromyces marxianus [5],1.56 mg/L
same,MIC,Candida albicans [6],3.12 mg/L
same,viability at 0.1 µM,[7],> 86%
same,viability at 1 µM,[8],> 86%
same,viability at 10 µM,[9],> 86%
same,viability at 0.1 µM,[10],> 86%
same,viability at 1 µM,[11],> 86%
same,viability at 10 µM,[12],> 86%
same,viability at 0.1 µM,A549 [13],> 86%
same,viability at 1 µM,A549 [14],> 86%
same,viability at 10 µM,A549 [15],> 86%
same,viability at 100 µM,A549 [16],> 86%
same,viability at 0.1 µM,A549 [17],> 86%
same,viability at 1 µM,A549 [18],> 86%
same,viability at 10 µM,A549 [19],> 86%
same,viability at 100 µM,A549 [20],> 86%
same,Activity,23132-87,inactive
same,Activity,A549 [21],inactive
same,Activity,A549 [22],inactive
same,inhibition zone (IZ),Staphylococcus aureus,14 mm
same,inhibition zone (IZ),Bacillus cereus [23],17 mm
same,inhibition zone (IZ),Micrococcus luteus [24],18 mm
same,inhibition zone (IZ),Proteus vulgaris,11 mm
same,inhibition zone (IZ),[25],10 mm
same,inhibition zone (IZ),Listeria monocytogenes,10 mm
same,inhibition zone (IZ),Pseudomonas aeruginosa [26],11 mm
same,inhibition zone (IZ),Kluyveromyces marxianus [27],19 mm
same,inhibition zone (IZ),Rhodotorula mucilaginosa,18 mm
same,inhibition zone (IZ),Candida albicans [28],19 mm
same,inhibition zone (IZ),[29],20 mm
same,inhibition zone (IZ),Debaryomyces hansenii,21 mm

# Reference: ChEMBL document CHEMBL1156002, “Synthesis, Raman, FT-IR, NMR spectroscopic characterization, antimicrobial activity, cytotoxicity and DNA binding of new mixed aza-oxo-thia macrocyclic compounds” (2009)
